Experimental data taken from ChEMBL document CHEMBL1155561, “A new 2D-TLC bioautography method for the discovery of novel antifungal agents To control plant pathogens” (2000).
Active and inactive are the calls of the source. The calls are words filed in the database; no cut-off is given here.

Tested on: Colletotrichum fragariae
Assay: Antifungal activity against Colletotrichum fragariae assessed as zone of inhibition
Format: functional
Outline: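 Direct 1D-TLC bioautography on glass-backed Si gel plates (activated 1 h at 100 °C). Standards were applied at […] from 5 µM ethanolic solutions (1 × 10-5 µmol/spot) and developed in 1:1 EtOAc/hexanes. Plates were sprayed three times with conidia (ca. 3 × 10^5/mL) in PDB with 0.1% agar and 0.1% Tween-80, then incubated at 24 °C with a 12 h photoperiod. Inhibition zones were measured after 4 days.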

Row | SMILES | Activity | inhibition zone (IZ)
1 | c1ccc2[nH]c(-c3cscn3)nc2c1 | inactive | –
2 | O=CNC(N1CCN(C(NC=O)C(Cl)(Cl)Cl)CC1)C(Cl)(Cl)Cl (stereo not given) | inactive | –
3 | COC(=O)Nc1nc2ccccc2[nH]1 [CARBENDAZIM] | – | 24 mm2
4 | C=CC1(C)OC(=O)N(c2cc(Cl)cc(Cl)c2)C1=O (stereo not given) [VINCLOZOLIN] | – | 48 mm2
5 | Nc1c(Cl)cc([N+](=O)[O-])cc1Cl [ALLISAN] | – | 80 mm2
6 | CO/C=C(/C(=O)OC)c1ccccc1Oc1cc(Oc2ccccc2C#N)ncn1 [AZOXYSTROBIN] | – | 80 mm2
7 | O=[N+]([O-])c1c(Cl)c(Cl)c(Cl)c(Cl)c1Cl [PENTACHLORONITROBENZENE] | – | 5 mm2
8 | CC(=O)O.CCCCCCCCCCCCNC(=N)N [DODINE] | – | 20 mm2
9 | COC(=O)NC(=S)Nc1ccccc1NC(=S)NC(=O)OC [THIOPHANATE METHYL] | – | 24 mm2
10 | CC(C)Oc1cccc(NC(=O)c2ccccc2C(F)(F)F)c1 | inactive | –
